pIC50: −log10 of the molar value.
Tested on: N9
Assay: Antiinflammatory activity against mouse N9 cells assessed as inhibition of LPS-induced nitric oxide production after 48 hrs by Griess reaction relative to control
Assay type: functional, cell-based
Details: Homo sapiens, N9, 48 h
Procedure, shortened: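 Murine N9 microglia (IMDM, 5% heat-inactivated FBS, 2 mM L-glutamine, 5 × 10^-5 M 2-mercaptoethanol), 1 × 10^5 cells/well, precultured 24 h at 37 °C, 5% CO2. Then LPS 1 µg/mL plus compound (DMSO stock diluted in PBS pH 7.4, DMSO ≤0.1%) for 48 h. Supernatant nitrite read by Griess reagent, 15 min room temperature, A540. Expressed as % of LPS-only response. IC50 from linear/nonlinear regression, n = 3. Curcumin positive control.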

- pIC50: < 4.00
Structure (SMILES): COC1O[C@@]2(C)CC(=O)[C@@H]3C[C@]2(O[C@@H]2O[C@H](CO)[C@@H](O)[C@H](O)[C@H]2O)[C@@]13COC(=O)c1ccccc1 (stereo partly specified)
